Legend:
[1] = target: Histamine H1 receptor (Homo sapiens, UniProt P35367); assay: Binding affinity to human recombinant H1 receptor
[2] = target: Histamine H2 receptor (Homo sapiens, UniProt P25021); assay: Binding affinity to human recombinant H2 receptor
[3] = target: Histamine H3 receptor (Homo sapiens, UniProt Q9Y5N1); assay: Binding affinity to human recombinant H3 receptor expressed in HEK293T cells; type: cell-based, HEK-293T
[4] = target: Histamine H4 receptor (Homo sapiens, UniProt Q9H3N8); assay: Binding affinity to human recombinant H4 receptor
Chain of Histamine H4 receptor (Q9H3N8 whole entry): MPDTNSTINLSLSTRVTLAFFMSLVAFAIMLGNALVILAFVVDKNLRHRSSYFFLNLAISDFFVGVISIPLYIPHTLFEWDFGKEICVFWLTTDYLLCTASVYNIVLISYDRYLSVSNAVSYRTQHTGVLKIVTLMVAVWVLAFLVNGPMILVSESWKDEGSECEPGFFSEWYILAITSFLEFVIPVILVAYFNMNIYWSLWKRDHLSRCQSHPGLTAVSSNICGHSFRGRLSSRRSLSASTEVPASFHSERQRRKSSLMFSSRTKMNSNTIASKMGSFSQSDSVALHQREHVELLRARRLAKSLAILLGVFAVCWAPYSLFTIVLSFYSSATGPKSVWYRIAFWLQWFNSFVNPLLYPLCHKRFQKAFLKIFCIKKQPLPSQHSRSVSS

[5] = target: 5-hydroxytryptamine receptor 1A (Homo sapiens, UniProt P08908); assay: Binding affinity to human recombinant 5HT1A receptor
[6] = target: 5-hydroxytryptamine receptor 1B (Homo sapiens, UniProt P28222); assay: Binding affinity to human recombinant 5HT1B receptor
Chain of 5-hydroxytryptamine receptor 1B (P28222 whole entry): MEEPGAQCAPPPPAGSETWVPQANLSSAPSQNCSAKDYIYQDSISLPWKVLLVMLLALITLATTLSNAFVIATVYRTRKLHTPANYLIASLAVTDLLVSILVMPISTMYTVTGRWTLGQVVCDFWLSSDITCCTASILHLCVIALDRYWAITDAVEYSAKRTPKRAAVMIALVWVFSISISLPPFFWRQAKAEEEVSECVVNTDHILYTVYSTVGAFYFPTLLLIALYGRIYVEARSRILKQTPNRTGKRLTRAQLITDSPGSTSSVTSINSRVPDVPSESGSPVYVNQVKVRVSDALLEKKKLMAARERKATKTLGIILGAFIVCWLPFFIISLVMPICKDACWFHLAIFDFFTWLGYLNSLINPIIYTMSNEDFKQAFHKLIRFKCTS

[7] = target: 5-hydroxytryptamine receptor 1D (Homo sapiens, UniProt P28221); assay: Binding affinity to human recombinant 5HT1D receptor
Summary of the method: (§1)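 Ki values were taken from in vitro competitive binding assays against each human recombinant receptor.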

[8] = target: 5-hydroxytryptamine receptor 2A (Homo sapiens, UniProt P28223); assay: Binding affinity to human recombinant 5HT2A receptor; summary of the method: as §1
Chain of 5-hydroxytryptamine receptor 2A (P28223 whole entry): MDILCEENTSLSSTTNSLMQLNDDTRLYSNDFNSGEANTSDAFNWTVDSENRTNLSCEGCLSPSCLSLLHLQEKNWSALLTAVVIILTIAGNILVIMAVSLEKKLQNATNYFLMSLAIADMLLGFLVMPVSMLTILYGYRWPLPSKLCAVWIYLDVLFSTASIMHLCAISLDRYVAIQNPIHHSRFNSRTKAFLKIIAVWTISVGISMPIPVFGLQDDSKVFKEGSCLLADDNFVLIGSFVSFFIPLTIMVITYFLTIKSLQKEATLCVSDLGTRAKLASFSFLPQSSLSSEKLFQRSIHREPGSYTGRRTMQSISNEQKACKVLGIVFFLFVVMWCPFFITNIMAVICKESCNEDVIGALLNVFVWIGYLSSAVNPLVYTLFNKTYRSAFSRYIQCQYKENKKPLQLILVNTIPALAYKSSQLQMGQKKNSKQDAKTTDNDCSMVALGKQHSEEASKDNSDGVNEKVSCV

[9] = target: 5-hydroxytryptamine receptor 2B (Homo sapiens, UniProt P41595); assay: Binding affinity to human recombinant 5HT2B receptor
[10] = target: Sodium-dependent dopamine transporter (Homo sapiens, UniProt Q01959); assay: Binding affinity to human recombinant DAT
[11] = target: Muscarinic acetylcholine receptor M1 (Homo sapiens, UniProt P11229); assay: Binding affinity to human recombinant M1 receptor
Chain of Muscarinic acetylcholine receptor M1 (P11229 whole entry): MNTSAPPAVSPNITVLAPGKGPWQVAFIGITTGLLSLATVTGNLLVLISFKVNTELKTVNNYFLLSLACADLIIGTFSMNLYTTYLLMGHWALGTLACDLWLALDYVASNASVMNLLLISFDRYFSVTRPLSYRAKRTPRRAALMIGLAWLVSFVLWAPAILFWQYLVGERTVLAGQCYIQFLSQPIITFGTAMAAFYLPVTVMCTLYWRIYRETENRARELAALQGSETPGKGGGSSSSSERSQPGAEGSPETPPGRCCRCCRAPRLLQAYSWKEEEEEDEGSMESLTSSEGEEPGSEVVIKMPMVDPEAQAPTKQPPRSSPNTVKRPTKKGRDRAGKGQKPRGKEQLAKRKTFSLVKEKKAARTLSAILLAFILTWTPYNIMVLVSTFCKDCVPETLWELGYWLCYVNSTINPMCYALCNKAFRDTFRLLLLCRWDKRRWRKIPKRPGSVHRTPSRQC

[12] = target: Muscarinic acetylcholine receptor M2 (Homo sapiens, UniProt P08172); assay: Binding affinity to human recombinant M2 receptor
[13] = target: Muscarinic acetylcholine receptor M3 (Homo sapiens, UniProt P20309); assay: Binding affinity to human recombinant M3 receptor
Chain of Muscarinic acetylcholine receptor M3 (P20309 whole entry): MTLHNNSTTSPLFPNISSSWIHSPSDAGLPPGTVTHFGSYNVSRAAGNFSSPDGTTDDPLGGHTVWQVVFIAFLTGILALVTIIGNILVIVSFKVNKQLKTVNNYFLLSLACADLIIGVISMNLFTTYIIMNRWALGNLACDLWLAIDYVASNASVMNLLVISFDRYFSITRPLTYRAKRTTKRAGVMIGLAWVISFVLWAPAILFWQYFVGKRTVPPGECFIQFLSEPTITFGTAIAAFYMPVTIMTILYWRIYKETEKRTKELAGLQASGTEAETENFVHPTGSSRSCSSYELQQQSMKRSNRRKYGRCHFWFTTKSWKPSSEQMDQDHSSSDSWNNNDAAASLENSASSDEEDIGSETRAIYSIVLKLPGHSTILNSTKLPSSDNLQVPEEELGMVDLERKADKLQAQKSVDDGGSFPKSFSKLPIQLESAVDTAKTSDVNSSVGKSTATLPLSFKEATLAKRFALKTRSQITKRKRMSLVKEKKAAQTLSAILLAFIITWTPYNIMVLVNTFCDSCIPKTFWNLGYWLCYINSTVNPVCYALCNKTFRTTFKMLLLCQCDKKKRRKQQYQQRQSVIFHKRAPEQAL

[14] = target: Muscarinic acetylcholine receptor M4 (Homo sapiens, UniProt P08173); assay: Binding affinity to human recombinant M4 receptor
[15] = target: Muscarinic acetylcholine receptor M5 (Homo sapiens, UniProt P08912); assay: Binding affinity to human recombinant M5 receptor; summary of the method: as §1
Chain of Muscarinic acetylcholine receptor M5 (P08912 whole entry): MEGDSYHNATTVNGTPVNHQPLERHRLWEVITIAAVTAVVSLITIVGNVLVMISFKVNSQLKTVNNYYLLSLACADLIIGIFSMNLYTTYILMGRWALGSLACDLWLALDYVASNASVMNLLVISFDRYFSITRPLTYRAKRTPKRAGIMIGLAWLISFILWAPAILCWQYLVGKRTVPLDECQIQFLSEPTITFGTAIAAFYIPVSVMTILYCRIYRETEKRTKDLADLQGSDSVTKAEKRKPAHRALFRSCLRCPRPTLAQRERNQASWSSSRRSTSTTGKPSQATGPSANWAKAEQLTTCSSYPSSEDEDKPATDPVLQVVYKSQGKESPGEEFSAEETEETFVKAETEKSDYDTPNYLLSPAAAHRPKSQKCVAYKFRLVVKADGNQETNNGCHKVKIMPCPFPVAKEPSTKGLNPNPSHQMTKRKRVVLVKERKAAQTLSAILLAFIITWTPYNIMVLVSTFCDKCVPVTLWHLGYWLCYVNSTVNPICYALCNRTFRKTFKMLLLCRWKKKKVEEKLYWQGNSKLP

[16] = target: 5-hydroxytryptamine receptor 1E (Homo sapiens, UniProt P28566); assay: Binding affinity to human recombinant 5HT1E receptor
Chain of 5-hydroxytryptamine receptor 1E (P28566 whole entry): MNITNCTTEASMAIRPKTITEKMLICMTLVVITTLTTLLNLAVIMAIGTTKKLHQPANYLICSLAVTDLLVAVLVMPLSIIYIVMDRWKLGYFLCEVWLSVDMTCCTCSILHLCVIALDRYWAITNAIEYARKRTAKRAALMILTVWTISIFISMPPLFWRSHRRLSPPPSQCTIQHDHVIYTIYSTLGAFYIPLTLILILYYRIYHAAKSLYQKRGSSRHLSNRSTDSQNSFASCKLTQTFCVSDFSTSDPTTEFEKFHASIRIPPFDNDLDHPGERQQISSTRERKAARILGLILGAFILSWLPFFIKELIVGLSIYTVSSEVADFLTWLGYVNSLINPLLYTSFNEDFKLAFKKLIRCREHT

[17] = target: 5-hydroxytryptamine receptor 2C (Homo sapiens, UniProt P28335); assay: Binding affinity to human recombinant 5HT2C receptor
Chain of 5-hydroxytryptamine receptor 2C (P28335 whole entry): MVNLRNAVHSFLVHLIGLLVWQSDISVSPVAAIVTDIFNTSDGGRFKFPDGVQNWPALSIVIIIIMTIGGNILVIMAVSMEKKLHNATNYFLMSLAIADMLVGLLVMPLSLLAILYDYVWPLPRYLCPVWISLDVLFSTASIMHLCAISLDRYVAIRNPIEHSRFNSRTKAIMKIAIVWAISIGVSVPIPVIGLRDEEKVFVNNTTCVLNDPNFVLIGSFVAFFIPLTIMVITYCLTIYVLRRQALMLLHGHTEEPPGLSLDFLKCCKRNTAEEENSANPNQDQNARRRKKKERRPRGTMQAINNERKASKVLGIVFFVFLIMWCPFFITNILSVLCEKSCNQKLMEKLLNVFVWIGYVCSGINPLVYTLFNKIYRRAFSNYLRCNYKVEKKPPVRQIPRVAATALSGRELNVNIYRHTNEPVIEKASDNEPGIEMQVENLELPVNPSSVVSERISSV

[18] = target: 5-hydroxytryptamine receptor 3A (Homo sapiens, UniProt P46098); assay: Binding affinity to human recombinant 5HT3 receptor
[19] = target: 5-hydroxytryptamine receptor 6 (Homo sapiens, UniProt P50406); assay: Binding affinity to human recombinant 5HT6 receptor
Chain of 5-hydroxytryptamine receptor 6 (P50406 whole entry): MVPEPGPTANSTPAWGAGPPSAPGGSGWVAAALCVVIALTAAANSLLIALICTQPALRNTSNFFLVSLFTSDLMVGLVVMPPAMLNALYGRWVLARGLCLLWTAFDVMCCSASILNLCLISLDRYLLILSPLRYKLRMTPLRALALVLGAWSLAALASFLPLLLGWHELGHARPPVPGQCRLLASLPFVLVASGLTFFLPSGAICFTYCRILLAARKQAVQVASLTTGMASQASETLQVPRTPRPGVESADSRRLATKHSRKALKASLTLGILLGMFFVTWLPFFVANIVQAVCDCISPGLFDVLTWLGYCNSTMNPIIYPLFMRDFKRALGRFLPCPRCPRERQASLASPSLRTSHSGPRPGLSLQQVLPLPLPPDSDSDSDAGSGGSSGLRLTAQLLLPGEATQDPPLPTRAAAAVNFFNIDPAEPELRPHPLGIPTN

[20] = target: 5-hydroxytryptamine receptor 7 (Homo sapiens, UniProt P34969); assay: Binding affinity to human recombinant 5HT7 receptor
[21] = target: Alpha-1A adrenergic receptor (Homo sapiens, UniProt P35348); assay: Binding affinity to human recombinant alpha1A adrenergic receptor
[22] = target: Alpha-1B adrenergic receptor (Homo sapiens, UniProt P35368); assay: Binding affinity to human recombinant alpha1B adrenergic receptor
[23] = target: Alpha-1D adrenergic receptor (Homo sapiens, UniProt P25100); assay: Binding affinity to human recombinant alpha1D adrenergic receptor
[24] = target: Alpha-2A adrenergic receptor (Homo sapiens, UniProt P08913); assay: Binding affinity to human recombinant alpha2A adrenergic receptor
[25] = target: Alpha-2B adrenergic receptor (Homo sapiens, UniProt P18089); assay: Binding affinity to human recombinant alpha2B adrenergic receptor
Chain of Alpha-2B adrenergic receptor (P18089 whole entry): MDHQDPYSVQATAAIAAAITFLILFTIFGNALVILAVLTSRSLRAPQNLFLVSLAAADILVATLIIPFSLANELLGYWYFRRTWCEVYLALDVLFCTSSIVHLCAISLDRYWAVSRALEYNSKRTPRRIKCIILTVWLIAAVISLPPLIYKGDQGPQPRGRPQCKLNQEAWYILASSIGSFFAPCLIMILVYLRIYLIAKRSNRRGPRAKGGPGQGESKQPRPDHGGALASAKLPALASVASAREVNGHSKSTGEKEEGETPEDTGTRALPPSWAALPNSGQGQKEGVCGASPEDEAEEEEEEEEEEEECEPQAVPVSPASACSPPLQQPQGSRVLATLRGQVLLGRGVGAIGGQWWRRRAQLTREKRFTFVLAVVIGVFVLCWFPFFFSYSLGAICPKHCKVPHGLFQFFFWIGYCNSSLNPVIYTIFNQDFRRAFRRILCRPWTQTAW

[26] = target: Alpha-2C adrenergic receptor (Homo sapiens, UniProt P18825); assay: Binding affinity to human recombinant alpha2C adrenergic receptor
[27] = target: Beta-1 adrenergic receptor (Homo sapiens, UniProt P08588); assay: Binding affinity to human recombinant beta1 adrenergic receptor
[28] = target: Beta-2 adrenergic receptor (Homo sapiens, UniProt P07550); assay: Binding affinity to human recombinant beta2 adrenergic receptor
[29] = target: Beta-3 adrenergic receptor (Homo sapiens, UniProt P13945); assay: Binding affinity to human recombinant beta3 adrenergic receptor
Chain of Beta-3 adrenergic receptor (P13945 whole entry): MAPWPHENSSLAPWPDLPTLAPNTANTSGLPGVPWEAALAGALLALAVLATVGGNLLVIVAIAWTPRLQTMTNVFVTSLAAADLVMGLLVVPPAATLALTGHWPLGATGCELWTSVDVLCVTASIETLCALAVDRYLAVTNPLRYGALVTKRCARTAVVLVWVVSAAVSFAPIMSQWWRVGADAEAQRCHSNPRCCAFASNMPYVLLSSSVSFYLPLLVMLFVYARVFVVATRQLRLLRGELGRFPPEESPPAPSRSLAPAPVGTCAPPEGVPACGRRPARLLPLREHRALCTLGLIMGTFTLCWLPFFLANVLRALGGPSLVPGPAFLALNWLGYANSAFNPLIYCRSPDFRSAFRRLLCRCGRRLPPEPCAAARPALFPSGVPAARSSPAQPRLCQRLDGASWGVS

[30] = target: D(1A) dopamine receptor (Homo sapiens, UniProt P21728); assay: Binding affinity to human recombinant Dopamine D1 receptor
[31] = target: D(2) dopamine receptor (Homo sapiens, UniProt P14416); assay: Binding affinity to human recombinant Dopamine D2 receptor
[32] = target: D(3) dopamine receptor (Homo sapiens, UniProt P35462); assay: Binding affinity to human recombinant Dopamine D3 receptor
[33] = target: D(4) dopamine receptor (Homo sapiens, UniProt P21917); assay: Binding affinity to human recombinant Dopamine D4 receptor
[34] = target: D(1B) dopamine receptor (Homo sapiens, UniProt P21918); assay: Binding affinity to human recombinant Dopamine D5 receptor
[35] = target: Sigma non-opioid intracellular receptor 1 (Homo sapiens, UniProt Q99720); assay: Binding affinity to human recombinant sigma1 receptor
[36] = target: Sodium-dependent serotonin transporter (Homo sapiens, UniProt P31645); assay: Binding affinity to human recombinant SERT
[37] = target: Sodium-dependent noradrenaline transporter (Homo sapiens, UniProt P23975); assay: Binding affinity to human recombinant NET
[38] = target: Histamine receptor H3 (Macaca mulatta) (UniProt Q865E1); assay: Induction of histamine H3 receptor-mediated drug uptake in rhesus monkey brain by PET imaging
Summary of the method: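 Male rhesus monkeys (7.3 ± 0.8 kg; n = 4 baseline), ketamine 10 mg/kg i.m. then 1.5% isoflurane in O2. […] [18F]ligand given i.v. Focus 220 microPET, 180 min (one scan 120 min), 45 frames 30 s–5 min, scatter/attenuation corrected, decay-corrected; template-normalized regions; uptake as SUV.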

SMILES | Ki [1] [µM] | Ki [2] [µM] | Ki [4] [µM] | Ki [5] [µM] | Ki [6] [µM] | Ki [7] [µM] | Ki [8] [µM] | Ki [9] [µM] | Ki [10] [µM] | Ki [11] [µM] | Ki [12] [µM] | Ki [13] [µM] | Ki [14] [µM] | Ki [15] [µM] | Ki [16] [µM] | Ki [17] [µM] | Ki [18] [µM] | Ki [19] [µM] | Ki [20] [µM] | Ki [21] [µM] | other results
C[C@@H]1CCCN1CCc1cc2cc(C(=O)c3ccc([N+](=O)[O-])cc3)ccc2o1 | 7.05 | 0.923 | > 10 | > 10 | > 10 | 5.24 | 1.36 | > 10 | 0.137 | 0.931 | 0.681 | 0.512 | 0.415 | 0.336 | > 10 | > 10 | > 10 | > 10 | > 10 | > 10 | Ki [3]: 0.0004 µM; Ki [22]: > 10 µM; Ki [23]: > 10 µM; Ki [24]: > 10 µM; Ki [25]: > 10 µM; Ki [26]: > 10 µM; Ki [27]: > 10 µM; Ki [28]: > 10 µM; Ki [29]: > 10 µM; Ki [30]: > 10 µM; Ki [31]: > 10 µM; Ki [32]: > 10 µM; Ki [33]: > 10 µM; Ki [34]: > 10 µM; Ki [35]: > 10 µM; Ki [36]: > 10 µM; Ki [37]: > 10 µM
CNC(=O)c1ccc(Oc2ccc3c(c2)CCN(C2CCC2)CC3)nc1 | – | – | – | – | – | – | – | – | – | – | – | – | – | – | – | – | – | – | – | – | Activity [38]: > 90%
COc1ccc2c(c1)C(=O)O[C@]21CC[C@H](C(=O)N(C)CCN2CCCCC2)CC1 | – | – | – | – | – | – | – | – | – | – | – | – | – | – | – | – | – | – | – | – | Activity [38]: 83%
C[C@@H]1CCCN1CCc1cc2cc(C(=O)c3ccc(F)cc3)ccc2o1 | 5.44 | 1.71 | > 10 | 0.432 | > 10 | 6.38 | 2.72 | 3.15 | > 10 | 3.27 | 0.462 | 0.204 | 0.351 | 0.437 | > 10 | > 10 | > 10 | > 10 | > 10 | > 10 | Ki [22]: > 10 µM; Ki [23]: > 10 µM; Ki [24]: > 10 µM; Ki [25]: > 10 µM; Ki [26]: > 10 µM; Ki [27]: > 10 µM; Ki [28]: > 10 µM; Ki [29]: > 10 µM; Ki [30]: > 10 µM; Ki [31]: > 10 µM; Ki [32]: > 10 µM; Ki [33]: > 10 µM; Ki [34]: > 10 µM; Ki [35]: > 10 µM; Ki [36]: > 10 µM; Ki [37]: > 10 µM

Reference: ChEMBL document CHEMBL2029214, “Radiosynthesis and evaluation of an (18)F-labeled positron emission tomography (PET) radioligand for brain histamine subtype-3 receptors based on a nonimidazole 2-aminoethylbenzofuran chemotype” (J Med Chem, 2012)
